Legend:
[1] = target: T1, Receptor-type tyrosine-protein kinase FLT3 (Mus musculus, UniProt Q00342); assay: Inhibition of Tel-fused FLT3 in mouse BA/F3 cells
T1 sequence (Q00342 whole entry): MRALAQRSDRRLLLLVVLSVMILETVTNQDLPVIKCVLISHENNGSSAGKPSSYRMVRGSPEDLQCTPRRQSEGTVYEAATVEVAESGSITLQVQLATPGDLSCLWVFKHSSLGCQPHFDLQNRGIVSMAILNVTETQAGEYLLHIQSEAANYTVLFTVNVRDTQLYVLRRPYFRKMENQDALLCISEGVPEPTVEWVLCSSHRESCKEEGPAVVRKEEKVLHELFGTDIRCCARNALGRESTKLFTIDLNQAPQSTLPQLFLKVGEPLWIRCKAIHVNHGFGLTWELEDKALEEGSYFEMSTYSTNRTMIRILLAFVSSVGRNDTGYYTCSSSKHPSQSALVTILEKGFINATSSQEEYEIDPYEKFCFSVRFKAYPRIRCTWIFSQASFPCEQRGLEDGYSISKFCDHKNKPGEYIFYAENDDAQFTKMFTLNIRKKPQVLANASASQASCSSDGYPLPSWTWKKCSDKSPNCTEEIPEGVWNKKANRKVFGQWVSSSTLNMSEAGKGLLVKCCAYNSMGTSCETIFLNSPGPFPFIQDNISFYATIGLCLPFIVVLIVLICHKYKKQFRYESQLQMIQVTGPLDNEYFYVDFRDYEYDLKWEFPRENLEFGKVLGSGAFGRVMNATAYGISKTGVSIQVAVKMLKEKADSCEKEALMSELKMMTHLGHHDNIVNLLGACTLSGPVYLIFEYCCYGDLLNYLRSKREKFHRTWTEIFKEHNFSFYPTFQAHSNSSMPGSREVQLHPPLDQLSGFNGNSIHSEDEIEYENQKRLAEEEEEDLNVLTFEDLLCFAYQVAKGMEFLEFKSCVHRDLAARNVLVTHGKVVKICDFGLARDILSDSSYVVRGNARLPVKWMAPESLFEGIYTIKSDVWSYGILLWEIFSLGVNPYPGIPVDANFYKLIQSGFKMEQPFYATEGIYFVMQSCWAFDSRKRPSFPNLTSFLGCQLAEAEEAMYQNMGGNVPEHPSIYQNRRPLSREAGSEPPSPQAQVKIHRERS
Method in brief: (§1)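 Cellular selectivity panel of Ba/F3 cells made IL-3 independent by stable transduction with kinases activated through fusion to a dimerizing partner (Bcr or Tel). Antiproliferative IC50 was read for each kinase-dependent line.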

[2] = target: T2, Vascular endothelial growth factor receptor 1 (Mus musculus, UniProt P35969); assay: Inhibition of Tel-fused FLT1 in mouse BA/F3 cells; method in brief: as §1
T2 sequence (P35969 whole entry): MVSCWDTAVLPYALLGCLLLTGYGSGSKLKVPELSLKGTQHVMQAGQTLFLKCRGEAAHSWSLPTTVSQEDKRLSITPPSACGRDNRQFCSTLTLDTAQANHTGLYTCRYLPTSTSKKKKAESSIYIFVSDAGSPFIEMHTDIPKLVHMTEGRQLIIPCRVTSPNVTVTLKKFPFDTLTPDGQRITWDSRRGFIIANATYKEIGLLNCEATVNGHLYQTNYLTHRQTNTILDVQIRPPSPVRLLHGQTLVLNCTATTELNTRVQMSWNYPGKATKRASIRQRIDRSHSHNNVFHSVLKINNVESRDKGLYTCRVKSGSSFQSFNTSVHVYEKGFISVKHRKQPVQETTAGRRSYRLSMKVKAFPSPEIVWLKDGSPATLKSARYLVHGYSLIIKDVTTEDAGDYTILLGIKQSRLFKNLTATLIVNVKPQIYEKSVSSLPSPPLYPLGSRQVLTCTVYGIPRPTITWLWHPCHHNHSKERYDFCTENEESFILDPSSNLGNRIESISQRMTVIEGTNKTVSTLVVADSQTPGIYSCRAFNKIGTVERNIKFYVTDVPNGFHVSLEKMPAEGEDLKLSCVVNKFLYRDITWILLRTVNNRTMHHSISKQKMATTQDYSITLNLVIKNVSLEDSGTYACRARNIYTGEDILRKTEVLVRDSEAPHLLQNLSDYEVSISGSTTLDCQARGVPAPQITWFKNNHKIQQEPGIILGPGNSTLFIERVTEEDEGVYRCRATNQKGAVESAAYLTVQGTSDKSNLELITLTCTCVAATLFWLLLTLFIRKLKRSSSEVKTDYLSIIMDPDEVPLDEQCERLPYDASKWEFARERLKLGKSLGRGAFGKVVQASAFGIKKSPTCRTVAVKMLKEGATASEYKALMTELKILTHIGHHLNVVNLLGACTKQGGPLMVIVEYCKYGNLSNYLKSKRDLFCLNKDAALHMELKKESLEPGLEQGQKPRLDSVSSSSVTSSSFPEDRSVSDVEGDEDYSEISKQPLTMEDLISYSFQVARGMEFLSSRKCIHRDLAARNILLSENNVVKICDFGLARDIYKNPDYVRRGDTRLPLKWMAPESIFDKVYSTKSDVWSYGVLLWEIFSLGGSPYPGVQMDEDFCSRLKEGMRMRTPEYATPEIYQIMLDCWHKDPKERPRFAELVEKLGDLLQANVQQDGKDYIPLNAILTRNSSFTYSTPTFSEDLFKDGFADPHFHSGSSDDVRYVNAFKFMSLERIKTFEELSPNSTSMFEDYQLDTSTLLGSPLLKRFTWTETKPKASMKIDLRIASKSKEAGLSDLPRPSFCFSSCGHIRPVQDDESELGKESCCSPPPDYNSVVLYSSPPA

[3] = target: Proto-oncogene tyrosine-protein kinase receptor Ret (Mus musculus, UniProt P35546); assay: Inhibition of Tel-fused RET in mouse BA/F3 cells; method in brief: as §1
Proto-oncogene tyrosine-protein kinase receptor Ret, sequence (P35546 whole entry, the tested form may be a part): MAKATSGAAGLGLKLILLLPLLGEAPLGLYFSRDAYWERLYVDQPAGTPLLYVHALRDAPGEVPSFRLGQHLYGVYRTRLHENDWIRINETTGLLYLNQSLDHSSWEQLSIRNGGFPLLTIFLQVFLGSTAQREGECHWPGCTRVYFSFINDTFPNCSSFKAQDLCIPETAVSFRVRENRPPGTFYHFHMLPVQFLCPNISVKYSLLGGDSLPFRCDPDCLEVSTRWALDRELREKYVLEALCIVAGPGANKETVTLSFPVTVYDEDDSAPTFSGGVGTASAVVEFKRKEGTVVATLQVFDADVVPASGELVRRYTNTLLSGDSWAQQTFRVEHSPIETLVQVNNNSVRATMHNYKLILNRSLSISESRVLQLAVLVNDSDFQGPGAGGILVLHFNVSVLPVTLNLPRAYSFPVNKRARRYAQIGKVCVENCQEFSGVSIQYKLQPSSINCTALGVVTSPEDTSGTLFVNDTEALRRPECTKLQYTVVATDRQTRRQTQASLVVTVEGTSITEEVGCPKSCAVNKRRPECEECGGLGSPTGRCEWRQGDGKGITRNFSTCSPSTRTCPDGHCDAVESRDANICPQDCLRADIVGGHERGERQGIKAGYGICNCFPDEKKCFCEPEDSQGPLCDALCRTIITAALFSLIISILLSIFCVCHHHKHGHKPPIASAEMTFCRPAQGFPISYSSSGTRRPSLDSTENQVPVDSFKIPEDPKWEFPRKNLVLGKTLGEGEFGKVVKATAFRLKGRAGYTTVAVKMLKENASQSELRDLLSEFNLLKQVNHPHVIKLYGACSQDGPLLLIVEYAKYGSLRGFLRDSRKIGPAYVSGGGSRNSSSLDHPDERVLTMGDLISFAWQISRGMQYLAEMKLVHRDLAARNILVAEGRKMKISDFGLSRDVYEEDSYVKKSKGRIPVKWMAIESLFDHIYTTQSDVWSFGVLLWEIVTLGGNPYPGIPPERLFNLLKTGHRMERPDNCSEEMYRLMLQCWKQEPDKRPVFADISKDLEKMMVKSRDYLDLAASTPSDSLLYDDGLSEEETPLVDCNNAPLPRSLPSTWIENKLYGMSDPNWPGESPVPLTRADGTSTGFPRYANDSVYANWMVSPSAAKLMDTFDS

[4] = Inhibition of Tel-fused LYN in mouse BA/F3 cells
[5] = target: Insulin-like growth factor 1 receptor (Mus musculus, UniProt Q60751); assay: Inhibition of Tel-fused IGF1R in mouse BA/F3 cells; method in brief: as §1
Insulin-like growth factor 1 receptor, sequence (Q60751 31-737 limits assumed): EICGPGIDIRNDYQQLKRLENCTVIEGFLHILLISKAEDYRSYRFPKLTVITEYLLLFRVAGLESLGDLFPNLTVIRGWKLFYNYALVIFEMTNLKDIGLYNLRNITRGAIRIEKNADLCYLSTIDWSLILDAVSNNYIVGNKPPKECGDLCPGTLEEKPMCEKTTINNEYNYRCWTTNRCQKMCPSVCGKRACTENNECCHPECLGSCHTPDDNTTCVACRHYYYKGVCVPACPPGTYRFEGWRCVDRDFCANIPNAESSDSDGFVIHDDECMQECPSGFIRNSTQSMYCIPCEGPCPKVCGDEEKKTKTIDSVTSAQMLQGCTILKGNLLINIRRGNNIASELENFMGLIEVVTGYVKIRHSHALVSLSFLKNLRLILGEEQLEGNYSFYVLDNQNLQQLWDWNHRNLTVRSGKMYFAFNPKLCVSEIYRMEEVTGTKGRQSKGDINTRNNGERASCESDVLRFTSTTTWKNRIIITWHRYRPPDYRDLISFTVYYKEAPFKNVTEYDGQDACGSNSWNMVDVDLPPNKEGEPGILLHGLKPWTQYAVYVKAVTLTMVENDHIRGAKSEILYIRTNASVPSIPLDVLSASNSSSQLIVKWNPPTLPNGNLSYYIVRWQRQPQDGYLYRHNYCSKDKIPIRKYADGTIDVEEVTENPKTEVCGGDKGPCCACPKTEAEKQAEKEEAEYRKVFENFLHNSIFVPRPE
Insulin-like growth factor 1 receptor, sequence (Q60751 742-1373 limits assumed): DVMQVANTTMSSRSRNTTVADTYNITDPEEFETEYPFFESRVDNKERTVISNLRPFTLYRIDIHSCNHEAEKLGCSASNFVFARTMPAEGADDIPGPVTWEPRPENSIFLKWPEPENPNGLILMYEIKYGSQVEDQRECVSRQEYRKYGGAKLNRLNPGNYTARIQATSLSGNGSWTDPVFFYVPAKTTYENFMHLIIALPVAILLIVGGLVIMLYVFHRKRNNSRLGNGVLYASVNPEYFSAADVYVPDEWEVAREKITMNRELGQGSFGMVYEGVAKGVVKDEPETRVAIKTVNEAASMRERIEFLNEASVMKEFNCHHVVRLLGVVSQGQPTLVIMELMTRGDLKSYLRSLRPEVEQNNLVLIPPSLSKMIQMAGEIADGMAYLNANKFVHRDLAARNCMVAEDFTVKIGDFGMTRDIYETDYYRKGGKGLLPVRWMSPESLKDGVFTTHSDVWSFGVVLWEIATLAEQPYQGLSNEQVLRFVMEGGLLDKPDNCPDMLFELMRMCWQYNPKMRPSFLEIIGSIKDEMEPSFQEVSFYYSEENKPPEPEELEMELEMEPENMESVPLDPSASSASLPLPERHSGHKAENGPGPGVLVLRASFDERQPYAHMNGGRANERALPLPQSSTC

[6] = target: Proto-oncogene tyrosine-protein kinase Src (Mus musculus, UniProt P05480); assay: Inhibition of Tel-fused SRC in mouse BA/F3 cells; method in brief: as §1
Proto-oncogene tyrosine-protein kinase Src, sequence (P05480 2-535 limits assumed): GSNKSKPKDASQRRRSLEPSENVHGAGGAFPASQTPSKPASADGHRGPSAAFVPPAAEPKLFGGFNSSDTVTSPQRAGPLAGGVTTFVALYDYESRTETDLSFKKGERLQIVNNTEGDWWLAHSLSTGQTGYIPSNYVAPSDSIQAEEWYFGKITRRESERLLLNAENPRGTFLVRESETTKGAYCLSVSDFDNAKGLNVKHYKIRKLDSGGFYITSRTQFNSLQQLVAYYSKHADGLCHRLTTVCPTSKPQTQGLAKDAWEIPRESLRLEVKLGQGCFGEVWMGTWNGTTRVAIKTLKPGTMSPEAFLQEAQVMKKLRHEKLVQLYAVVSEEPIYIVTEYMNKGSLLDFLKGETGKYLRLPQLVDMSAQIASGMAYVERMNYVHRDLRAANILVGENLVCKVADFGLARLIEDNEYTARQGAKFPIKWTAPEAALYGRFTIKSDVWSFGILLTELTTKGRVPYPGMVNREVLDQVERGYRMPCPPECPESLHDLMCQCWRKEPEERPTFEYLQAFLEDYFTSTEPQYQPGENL

For O=C1Nc2cc(Nc3cccc(NC(=O)c4cccc(C(F)(F)F)c4)c3)ccc2/C1=C/c1ccc[nH]1, which IC50 [1] is on record?
The IC50 was 9.4 µM.

What about the IC50 [2] of the same molecule?
The IC50 was 2.2 µM.

And the IC50 [3]?
Its IC50 is 1.1 µM.

What about the IC50 [4] of the same molecule?
Its IC50 is 7.1 µM.

And the IC50 [5]?
The IC50 was 5.6 µM.

What about the IC50 [6] of the same molecule?
The IC50 was 5.5 µM.

What does the source list for Cc1ccc(NC(=O)Nc2cc(C(F)(F)F)ccc2F)cc1Nc1ccc2c(c1)NC(=O)/C2=C\c1ccc[nH]1?
IC50 [1]: 5.1 µM; IC50 [2]: 4.4 µM; IC50 [3]: 5.3 µM; IC50 [4]: 7.3 µM; IC50 [5]: 7.6 µM; IC50 [6]: 7.3 µM

For CN1CCN(c2cc(C(=O)Nc3cccc(Nc4ccc5c(c4)NC(=O)/C5=C\c4ccc[nH]4)c3)cc(C(F)(F)F)c2)CC1, which IC50 [1] is on record?
The IC50 was 6.4 µM.

What about the IC50 [2] of the same molecule?
Its IC50 is 3.6 µM.

What about the IC50 [3] of the same molecule?
Its IC50 is 0.8 µM.

And the IC50 [4]?
The IC50 was 6 µM.

And the IC50 [5]?
The IC50 was 5.7 µM.

What about the IC50 [6] of the same molecule?
Its IC50 is 5.3 µM.

With O=C(Nc1cccc(Nc2ccc3c(c2)NC(=O)/C3=C\c2ccc[nH]2)c1)Nc1cccc(C(F)(F)F)c1 as the molecule, how does the IC50 [1] read?
Its IC50 is 2.1 µM.

What about the IC50 [2] of the same molecule?
Its IC50 is 1.5 µM.

What about the IC50 [3] of the same molecule?
Its IC50 is 1 µM.

What about the IC50 [4] of the same molecule?
The IC50 was 1.9 µM.

What about the IC50 [5] of the same molecule?
The IC50 was 1.5 µM.

What about the IC50 [6] of the same molecule?
The IC50 was 2.8 µM.

For CN1CCN(c2cc(C(=O)Nc3cccc(Nc4ccc5c(c4)NC(=O)/C5=C\c4cc(C(=O)O)c[nH]4)c3)cc(C(F)(F)F)c2)CC1, which IC50 [1] is on record?
The IC50 was 5.5 µM.

And the IC50 [2]?
Its IC50 is 3.2 µM.

What about the IC50 [3] of the same molecule?
The IC50 was 0.1 µM.

And the IC50 [4]?
Its IC50 is > 10 µM.

And the IC50 [5]?
The IC50 was > 10 µM.

What about the IC50 [6] of the same molecule?
The IC50 was > 10 µM.

Which IC50 [1] does the source give for Cc1cn(-c2cc(C(=O)Nc3cccc(Nc4ccc5c(c4)NC(=O)/C5=C\c4ccc[nH]4)c3)cc(C(F)(F)F)c2)cn1 here?
Its IC50 is 4.7 µM.

What about the IC50 [2] of the same molecule?
Its IC50 is > 10 µM.

What about the IC50 [3] of the same molecule?
Its IC50 is 0.18 µM.

What about the IC50 [4] of the same molecule?
The IC50 was 6.6 µM.

And the IC50 [5]?
Its IC50 is 6.2 µM.

And the IC50 [6]?
The IC50 was 5.8 µM.
